Data set [1] in a line: Inhibition of recombinant SPM-1 (unknown origin) expressed in Escherichia coli BL21 (DE3) cells using FC4 as substrate assessed as residual activity at 1 mM preincubated for 10 mins prior to substrate addition by fluorescence-based assay relative to control. The method, boiled down:
(§1)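 Mature SPM-1, E. coli codon-optimized, with N-terminal His6 tag cleavable by 3C protease, was expressed from pOPINF in E. coli BL21(DE3) pLysS in 2TY and purified to >95%. […] Fluorescence was read at λex 380/λem 460 nm and residual activity calculated.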

For data set [2], the system named is BL21-DE3. Nature of the data set: Inhibition of recombinant SPM-1 (unknown origin) expressed in Escherichia coli BL21 (DE3) cells using FC4 as substrate assessed as residual activity at 200 uM preincubated for 10 mins prior to substrate addition by fluorescence-based assay relative to control. The gist of the method: as §1
A short description of data set [3]: Chemical stability of the compound in buffer assessed as compound hydrolysis after 8 hrs. In kind it is physicochemical. The method, boiled down: (§2)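 Substrate autohydrolysis was followed in aqueous assay buffer at room temperature over time, up to at least 8 h.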
The nature of data set [4]: Chemical stability of the compound in aqueous solution. The class given is physicochemical. Particulars: buffer. The gist of the method: as §2
For data set [5], the system named is BL21-DE3.
Data set [6] has as its system BL21-DE3. The source holds these as a separate data set.
The subject of data set [7] is BL21-DE3. This is another data set of the same source.
Data set [8] has as its system BL21-DE3. The source holds these as a separate data set.
The test system of data set [9] is BL21-DE3. This is another data set of the same source.

Molecules are shown by their SMILES.

As for `O=C(N[C@@H](Cc1c[nH]c2ccccc12)C(=O)O)c1nc(Cl)c2ccccc2c1O`, in data set [1], the Activity was below 5%.

For `CC(C)C[C@@H](NC(=O)c1nc(Cl)c2ccccc2c1O)C(=O)O`, the Activity in data set [1] is below 5%; in the data set on BL21-DE3 [2], 32%.

For the molecule `CC(C)[C@H](NC(=O)c1nc(Cl)c2ccccc2c1O)C(=O)O`, in data set [1], the Activity is 16%.

Consider `O=C(O)CC[C@@H](NC(=O)c1nc(Cl)c2ccccc2c1O)C(=O)O`, for which, in [1], the Activity was below 5%.

Turning to `CC(C)C[C@H](NC(=O)c1nc(Cl)c2ccccc2c1O)C(=O)O`, the Activity was below 5% in [1] and 26% with BL21-DE3 [2].

Consider `CC(C)[C@@H](NC(=O)c1nc(Cl)c2ccccc2c1O)C(=O)O`, for which, in data set [1], the Activity was 16%.

With `O=C(Cc1ccccc1)N[C@@H]1C(=O)N2C(C(=O)O)=C(COc3ccc4ccc(=O)oc4c3)C[S+]([O-])[C@H]12` (stereo partly specified), the Stability result in data set [3] and in [4] was “Stable” throughout.

Regarding `O=C(O)C[C@H](NC(=O)c1nc(Cl)c2ccccc2c1O)C(=O)O`, the Activity in [1] is below 5%.

Broadly, the Km is the substrate concentration at which the rate is half of its maximum. As usually defined, the kcat is the maximal rate divided by the concentration of active sites. Turning to `O=C(Cc1cccs1)N[C@@H]1C(=O)N2C(C(=O)O)=C(/C=C/c3ccc([N+](=O)[O-])cc3[N+](=O)[O-])CS[C@H]12`, the Km was determined as 8.8 µM with BL21-DE3 [5]; 7.2 µM in the data set on BL21-DE3 [6]; 55.7 µM with BL21-DE3 [7]; 16 µM in the data set with BL21-DE3 [8]; 8.1 µM in the data set on BL21-DE3 [9]. The kcat worked out at 25.3 s⁻¹ in the data set with BL21-DE3 [5]; 226 s⁻¹ in the data set with BL21-DE3 [6]; 2790 s⁻¹ in the data set on BL21-DE3 [7]; 0.7 s⁻¹ with BL21-DE3 [8]; 14.9 s⁻¹ in the data set with BL21-DE3 [9].

Consider `O=C(Cc1ccccc1)N[C@@H]1C(=O)N2C(C(=O)O)=C(COc3ccc4ccc(=O)oc4c3)CS(=O)(=O)[C@H]12`, for which the Stability result in data set [3] and in data set [4] was “Stable” throughout.

As for `O=C(O)C[C@@H](NC(=O)c1nc(Cl)c2ccccc2c1O)C(=O)O`, the Activity in [1] was below 5%.

`O=C(N[C@H](Cc1c[nH]c2ccccc12)C(=O)O)c1nc(Cl)c2ccccc2c1O`: the Activity in data set [1] is below 5%.

On to `O=C(O)CC[C@H](NC(=O)c1nc(Cl)c2ccccc2c1O)C(=O)O`, for which the Activity in data set [1] is below 5%.

The values above are taken from ChEMBL document CHEMBL2417383, “Assay platform for clinically relevant metallo-β-lactamases” (J Med Chem, 2013).
